Consider one molecule from ChEMBL document CHEMBL4342410, “Design and Discovery of N-(3-(2-(2-Hydroxyethoxy)-6-morpholinopyridin-4-yl)-4-methylphenyl)-2-(trifluoromethyl)isonicotinamide, a Selective, Efficacious, and Well-Tolerated RAF Inhibitor Targeting RAS Mutant Cancers: The Path to the Clinic” (J Med Chem, 2020).

A short description of series [1]: Intrinsic clearance in human liver microsomes. The class given is ADME, Microsome. Conditions: read-out: CLH.
In series [2] the test system is Serine/threonine-protein kinase B-raf (Homo sapiens), P15056 [V600E]. Briefly: Binding affinity to human partial length BRAF V600E mutant (S429 to E741 residues) expressed in mammalian expression system at 1 uM by Kinomescan method relative to control.
Chain of Serine/threonine-protein kinase B-raf (Homo sapiens), P15056 [V600E] (P15056 whole entry V600E, the tested form may be a part): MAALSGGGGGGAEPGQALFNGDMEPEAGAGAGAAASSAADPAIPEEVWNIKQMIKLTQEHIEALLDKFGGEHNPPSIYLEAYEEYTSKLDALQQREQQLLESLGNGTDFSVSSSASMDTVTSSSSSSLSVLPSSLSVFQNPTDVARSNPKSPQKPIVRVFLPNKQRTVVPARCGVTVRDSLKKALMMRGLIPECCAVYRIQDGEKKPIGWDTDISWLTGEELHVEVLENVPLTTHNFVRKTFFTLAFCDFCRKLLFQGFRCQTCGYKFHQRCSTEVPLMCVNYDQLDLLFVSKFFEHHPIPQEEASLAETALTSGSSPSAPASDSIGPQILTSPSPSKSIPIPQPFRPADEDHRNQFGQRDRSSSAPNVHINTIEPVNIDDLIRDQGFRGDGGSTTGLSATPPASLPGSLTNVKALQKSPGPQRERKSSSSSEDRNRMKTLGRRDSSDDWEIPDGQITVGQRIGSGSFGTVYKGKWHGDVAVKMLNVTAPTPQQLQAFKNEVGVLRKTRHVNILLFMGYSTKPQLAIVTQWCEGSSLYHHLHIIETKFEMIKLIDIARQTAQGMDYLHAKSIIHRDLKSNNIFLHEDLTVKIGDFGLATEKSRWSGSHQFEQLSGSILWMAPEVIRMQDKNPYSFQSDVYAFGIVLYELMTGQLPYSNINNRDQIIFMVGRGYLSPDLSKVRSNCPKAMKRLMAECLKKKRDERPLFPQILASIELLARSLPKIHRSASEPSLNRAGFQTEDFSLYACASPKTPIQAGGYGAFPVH
Series [3] concerns the target T1, RAF proto-oncogene serine/threonine-protein kinase (Homo sapiens, UniProt P04049). Briefly: Binding affinity to wild-type human partial length CRAF (I330 to T640 residues) expressed in bacterial expression system at 1 uM by Kinomescan method relative to control.
The target in series [4] is Platelet-derived growth factor receptor beta (Homo sapiens, UniProt P09619). Briefly: Binding affinity to wild-type human partial length PDGFRB (V582 to Y1009 residues) expressed in bacterial expression system at 1 uM by Kinomescan method relative to control. An outline of the steps:
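KINOMEscan competition binding panel of about 456 kinases, compound tested at 1 μM. Activity is given as % of control = [(test signal − positive control signal)/(negative control signal − positive control signal)] × 100.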

In series [5] the target is T1, RAF proto-oncogene serine/threonine-protein kinase. Briefly: Binding affinity to wild-type human partial length CRAF (I330 to T640 residues) expressed in bacterial expression system by Kinomescan method.
For series [6], the target named is T2, Discoidin domain-containing receptor 2 (Homo sapiens, UniProt Q16832).
T2 sequence (Q16832 whole entry): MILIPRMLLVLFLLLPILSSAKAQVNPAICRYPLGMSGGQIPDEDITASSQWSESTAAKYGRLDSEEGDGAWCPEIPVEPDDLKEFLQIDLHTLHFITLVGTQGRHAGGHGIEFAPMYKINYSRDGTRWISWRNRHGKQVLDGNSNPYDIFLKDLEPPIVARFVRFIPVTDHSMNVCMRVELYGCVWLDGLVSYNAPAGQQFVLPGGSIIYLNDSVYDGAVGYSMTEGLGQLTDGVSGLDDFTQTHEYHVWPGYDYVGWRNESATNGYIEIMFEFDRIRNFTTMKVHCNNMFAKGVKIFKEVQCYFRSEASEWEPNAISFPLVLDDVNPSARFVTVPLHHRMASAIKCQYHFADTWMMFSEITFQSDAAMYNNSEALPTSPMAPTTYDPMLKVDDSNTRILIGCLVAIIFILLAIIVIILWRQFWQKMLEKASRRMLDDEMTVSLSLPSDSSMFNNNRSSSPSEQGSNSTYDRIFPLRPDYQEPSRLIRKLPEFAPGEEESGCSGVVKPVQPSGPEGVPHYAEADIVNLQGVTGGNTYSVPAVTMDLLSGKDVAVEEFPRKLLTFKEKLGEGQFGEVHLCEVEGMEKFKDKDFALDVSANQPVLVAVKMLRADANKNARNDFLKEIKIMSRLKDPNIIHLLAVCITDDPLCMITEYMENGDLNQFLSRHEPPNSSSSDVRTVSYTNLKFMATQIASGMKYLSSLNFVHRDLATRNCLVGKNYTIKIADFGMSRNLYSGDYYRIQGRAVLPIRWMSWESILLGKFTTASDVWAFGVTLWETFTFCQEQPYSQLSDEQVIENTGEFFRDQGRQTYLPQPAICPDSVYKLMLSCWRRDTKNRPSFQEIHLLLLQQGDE
Briefly: Binding affinity to wild-type human partial length DDR2 (V555 to E855 residues) expressed in mammalian expression system by Kinomescan method.

A short description of series [7]: AUC (infinity) in rat at 4 mg/kg, po. Set-up: dose 4 mg/kg, route oral, time infinity. The class given is ADME, organism-based. Conditions: in vivo.
A short description of series [8]: Clearance in mouse at 2 mg/kg, iv or 4 mg/kg, po. The class given is ADME, organism-based. The conditions noted are these: in vivo.
Series [9] is described as follows: Volume of distribution at steady state in mouse at 2 mg/kg, iv or 4 mg/kg, po. The class given is ADME, organism-based. The conditions noted are these: in vivo, read-out: Vdss.
The nature of series [10]: Oral bioavailability in dog at 0.4 mg/kg. The class given is ADME, organism-based, Canis lupus familiaris. The conditions noted are these: in vivo.
A short description of series [11]: Time at which free plasma concentration stays above in vitro IC50 for CRAF in human Calu6 cells assessed as reduction MEK phosphorylation in nude rat xenografted with human Calu6 cells harboring KRAS Q61K mutant at 150 mg/kg, po. The class given is ADME, organism-based. Conditions: in vivo. Background: In xenograft studies the graft and the host belong to different species.

The subject of series [12] is Calu-6. Briefly: Antitumor activity against human Calu6 cells harboring KRAS Q61K mutant xenografted in nude rat assessed as tumor growth at 35 mg/kg, po administered daily for 18 days starting from day 13 post tumor implantation and measured on day 31 relative to control. The class given is functional. An outline of the steps:
(§1)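 Nude rats bearing Calu-6 (KRAS Q61K) human NSCLC xenografts received vehicle or drug p.o. daily at 15, 35, 75 or 150 mg/kg. Dosing began 13 days after tumor implantation and ran to day 31, i.e. 18 days of treatment. Tumor volumes were read out as %T/C or % regression versus vehicle on day 31. Body weight was also tracked.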

In series [13] the test system is Calu-6. Briefly: Antitumor activity against human Calu6 cells harboring KRAS Q61K mutant xenografted in nude rat assessed as tumor regression at 75 mg/kg, po administered daily for 18 days starting from day 13 post tumor implantation and measured on day 31 relative to control. The class given is functional. An outline of the steps:
as §1

Series [14] in a line: Cmax in nude rat xenografted with human Calu6 cells harboring KRAS Q61K mutant at 15 mg/kg, po administered daily for 18 days starting from day 13 post tumor implantation and measured on day 31. The class given is ADME, organism-based. Conditions: in vivo. Set-up: dose 15 mg/kg, route oral. An outline of the steps: (§2)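 Nude rats carrying Calu-6 (KRAS Q61K) NSCLC xenografts were dosed p.o. once daily at 15, 35, 75 or 150 mg/kg from day 13 to day 31 after implant. Plasma was collected after the last dose and drug concentration was measured. AUC and Cmax were calculated per dose on day 31.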

A short description of series [15]: Tmax in nude rat xenografted with human Calu6 cells harboring KRAS Q61K mutant at 15 mg/kg, po administered daily for 18 days starting from day 13 post tumor implantation and measured on day 31. The class given is ADME, organism-based. The conditions noted are these: in vivo. The gist of the method:
(§3)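 Calu-6 xenograft nude rats were dosed orally once daily at 15, 35, 75 or 150 mg/kg from day 13 after implantation to day 31. Plasma was collected after the last dose on day 31, drug concentrations were measured, and PK parameters including AUC were calculated for each dose.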

Series [16] is described as follows: Time of last measurable concentration in nude rat xenografted with human Calu6 cells harboring KRAS Q61K mutant at 35 mg/kg, po administered daily for 18 days starting from day 13 post tumor implantation and measured on day 31. Conditions: in vivo, 432 h. The class given is ADME, organism-based. The gist of the method:
as §3

The nature of series [17]: Cmax in nude rat xenografted with human Calu6 cells harboring KRAS Q61K mutant at 75 mg/kg, po administered daily for 18 days starting from day 13 post tumor implantation and measured on day 31. The class given is ADME, organism-based. Further details: dose 75 mg/kg, route oral. Conditions: in vivo. An outline of the steps: as §2
The nature of series [18]: Tmax in nude rat xenografted with human Calu6 cells harboring KRAS Q61K mutant at 75 mg/kg, po administered daily for 18 days starting from day 13 post tumor implantation and measured on day 31. The class given is ADME, organism-based. Conditions: in vivo. The gist of the method: as §3
The nature of series [19]: Time of last measurable concentration in nude rat xenografted with human Calu6 cells harboring KRAS Q61K mutant at 75 mg/kg, po administered daily for 18 days starting from day 13 post tumor implantation and measured on day 31. The class given is ADME, organism-based. The conditions noted are these: in vivo, 432 h. An outline of the steps: as §3
Series [20] in a line: Cmax in nude rat xenografted with human Calu6 cells harboring KRAS Q61K mutant at 150 mg/kg, po administered daily for 18 days starting from day 13 post tumor implantation and measured on day 31. The class given is ADME, organism-based. Further details: dose 150 mg/kg, route oral. The conditions noted are these: in vivo. An outline of the steps: as §2
Series [21] can be described thus: Dissociation constant, pKa of the compound. The class given is physicochemical.

T1 sequence (P04049 whole entry, the tested form may be a part): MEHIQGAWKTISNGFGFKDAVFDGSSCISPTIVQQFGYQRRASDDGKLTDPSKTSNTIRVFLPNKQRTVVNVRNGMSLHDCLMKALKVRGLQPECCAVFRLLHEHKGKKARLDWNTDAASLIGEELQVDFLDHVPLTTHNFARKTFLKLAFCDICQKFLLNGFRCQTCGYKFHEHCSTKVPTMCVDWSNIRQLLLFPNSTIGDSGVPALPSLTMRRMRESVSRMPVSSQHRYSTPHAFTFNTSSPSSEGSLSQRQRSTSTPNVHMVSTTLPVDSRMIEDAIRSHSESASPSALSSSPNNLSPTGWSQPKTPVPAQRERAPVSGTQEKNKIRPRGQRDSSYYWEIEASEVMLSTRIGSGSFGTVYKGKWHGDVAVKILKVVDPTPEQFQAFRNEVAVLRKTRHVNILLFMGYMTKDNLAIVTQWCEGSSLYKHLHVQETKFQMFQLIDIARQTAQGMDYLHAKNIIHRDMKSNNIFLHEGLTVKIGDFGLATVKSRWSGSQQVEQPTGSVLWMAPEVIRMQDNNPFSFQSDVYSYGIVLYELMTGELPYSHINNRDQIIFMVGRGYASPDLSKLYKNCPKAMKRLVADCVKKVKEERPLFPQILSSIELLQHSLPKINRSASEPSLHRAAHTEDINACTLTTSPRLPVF
Chain of Platelet-derived growth factor receptor beta (P09619 whole entry, the tested form may be a part): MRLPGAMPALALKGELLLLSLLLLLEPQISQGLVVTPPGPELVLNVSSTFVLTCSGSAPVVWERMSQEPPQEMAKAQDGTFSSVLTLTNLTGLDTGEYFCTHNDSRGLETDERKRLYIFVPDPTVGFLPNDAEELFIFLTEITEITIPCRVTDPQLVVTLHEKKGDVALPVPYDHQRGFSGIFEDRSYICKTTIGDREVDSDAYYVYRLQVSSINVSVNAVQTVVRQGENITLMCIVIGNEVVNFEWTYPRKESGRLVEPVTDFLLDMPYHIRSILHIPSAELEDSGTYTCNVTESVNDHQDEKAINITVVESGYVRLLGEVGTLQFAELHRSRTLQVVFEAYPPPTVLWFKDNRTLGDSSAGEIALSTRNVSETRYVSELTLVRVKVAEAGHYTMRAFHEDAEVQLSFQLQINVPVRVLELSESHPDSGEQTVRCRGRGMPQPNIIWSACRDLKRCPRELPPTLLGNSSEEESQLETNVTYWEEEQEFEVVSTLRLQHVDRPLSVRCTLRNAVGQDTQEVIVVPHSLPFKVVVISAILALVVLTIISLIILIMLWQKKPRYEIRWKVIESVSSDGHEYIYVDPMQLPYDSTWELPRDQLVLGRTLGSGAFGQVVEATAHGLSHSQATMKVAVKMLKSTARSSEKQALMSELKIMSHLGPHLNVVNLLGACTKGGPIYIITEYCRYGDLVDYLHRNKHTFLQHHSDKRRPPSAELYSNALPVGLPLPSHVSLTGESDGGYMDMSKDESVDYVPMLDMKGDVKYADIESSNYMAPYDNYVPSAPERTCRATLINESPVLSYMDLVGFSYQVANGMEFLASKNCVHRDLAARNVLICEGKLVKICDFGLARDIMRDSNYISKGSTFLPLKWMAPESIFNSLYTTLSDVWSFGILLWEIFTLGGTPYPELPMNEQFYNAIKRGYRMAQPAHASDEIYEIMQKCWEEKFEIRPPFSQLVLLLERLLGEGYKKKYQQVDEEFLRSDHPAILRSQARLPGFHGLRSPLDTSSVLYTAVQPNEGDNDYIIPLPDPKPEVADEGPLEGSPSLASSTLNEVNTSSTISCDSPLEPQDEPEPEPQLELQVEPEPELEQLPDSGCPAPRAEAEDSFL

With `Cc1ccc(NC(=O)c2ccnc(C(F)(F)F)c2)cc1-c1cc(OCCO)nc(N2CCOCC2)c1` [NAPORAFENIB], the microsomal CLint in series [1] worked out at 13.5 µL/min/mg. The Activity in [2] is more than 98%; in [3] it was more than 98%; in series [4] it was more than 99%; in the series on Calu-6 [13] it was 21%. Moreover, the Kd (commonly the concentration at which binding is half-saturated) in [5] came out at 3.6 nM; in series [6], 10 nM. Moreover, the AUC(0-inf) (commonly total exposure, with the tail of the curve extrapolated) in [7] came out at 1.8 µM·h. The clearance in series [8] was determined as 19 mL/min/kg. Besides, the Vd in series [9] worked out at 2.1 L/kg. In addition, in [10], the bioavailability (as a rule, the share of a dose that reaches the circulation, judged against a reference dose that is usually intravenous) came to 79%. Besides, the “T>IC50” value in series [11] was 24 h. For the same molecule, in the series with Calu-6 [12], the T/C (in general, the ratio of treated to control) was 9%. Further, the Cmax – broadly, the highest concentration seen after dosing – in series [14] was determined as 0.878 µM; in [17] it was 8.68 µM; in series [20], 12.7 µM. Moreover, the Tmax (usually the time at which the peak concentration occurs) in [15] amounted to 3 h; in [18], 2 h. Also, the Tlast in series [16] and in series [19] was 24 h each time. Moreover, the pKa (commonly the negative logarithm of the acid dissociation constant) in [21] worked out at 3.86.
